Calls of active or inactive are those of the source. The rule behind the calls is not given here.
Assays:
HeLa [1] = test: Induction of apoptosis in human HeLa cells at > 2 uM incubated for 24 hrs by Annexin V-FITC/PI staining based flow cytometric analysis; assay type: functional, cell-based
In short: (§1)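 Cells grown at 37°C, 5% CO2 (A549, HeLa, MCF7 in DMEM high glucose; HCT116 in McCoy's 5A; THP1 and primary AML M4 apheresis blasts in RPMI1640), exposed to inhibitor or DMSO for 24 h. Apoptotic fraction by flow cytometry after annexin V-fluorescein/propidium iodide double staining. Means ± SD of three biological replicates; AML blasts from one patient, three technical replicates. Student's t-test versus DMSO/untreated.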

[2] = target: T1, Glycogen synthase kinase-3 alpha (Homo sapiens, UniProt P49840); test: Inhibition of GSK3A (unknown origin) assessed as residual activity at 10 uM incubated for 120 mins in presence of 33P-ATP by radiometric kinase assay relative to control
Target sequence in this assay (P49840 2-483 limits assumed): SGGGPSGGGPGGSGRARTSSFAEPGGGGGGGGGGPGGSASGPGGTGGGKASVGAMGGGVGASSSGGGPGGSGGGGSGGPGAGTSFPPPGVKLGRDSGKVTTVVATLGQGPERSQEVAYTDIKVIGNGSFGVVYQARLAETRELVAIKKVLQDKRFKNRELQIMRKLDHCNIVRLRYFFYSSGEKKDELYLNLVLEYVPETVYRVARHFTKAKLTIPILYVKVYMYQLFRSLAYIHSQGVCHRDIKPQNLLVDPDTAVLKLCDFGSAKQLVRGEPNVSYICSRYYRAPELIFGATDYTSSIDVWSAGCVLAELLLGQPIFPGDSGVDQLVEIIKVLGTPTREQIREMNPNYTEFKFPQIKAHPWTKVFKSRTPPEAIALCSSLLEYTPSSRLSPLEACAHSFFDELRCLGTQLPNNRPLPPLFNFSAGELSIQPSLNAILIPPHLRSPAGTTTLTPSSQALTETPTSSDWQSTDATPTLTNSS

[3] = Selectivity ratio of IC50 for inhibition of CDK9/Cyclin T1 (unknown origin) to IC50 for inhibition of CDK2/Cyclin A (unknown origin)
[4] = target: Cyclin-dependent kinase 9 (Homo sapiens) (UniProt P50750); test: Inhibition of CDK9 in human A549 cells assessed as downregulation of GAPDH mRNA expression at 2 to 6 uM incubated for 90 mins by RT-qPCR analysis relative to control; assay type: cell-based; conditions: dose 2-6 µM
Sequence of Cyclin-dependent kinase 9 (Homo sapiens) (P50750 whole entry, the tested form may be a part): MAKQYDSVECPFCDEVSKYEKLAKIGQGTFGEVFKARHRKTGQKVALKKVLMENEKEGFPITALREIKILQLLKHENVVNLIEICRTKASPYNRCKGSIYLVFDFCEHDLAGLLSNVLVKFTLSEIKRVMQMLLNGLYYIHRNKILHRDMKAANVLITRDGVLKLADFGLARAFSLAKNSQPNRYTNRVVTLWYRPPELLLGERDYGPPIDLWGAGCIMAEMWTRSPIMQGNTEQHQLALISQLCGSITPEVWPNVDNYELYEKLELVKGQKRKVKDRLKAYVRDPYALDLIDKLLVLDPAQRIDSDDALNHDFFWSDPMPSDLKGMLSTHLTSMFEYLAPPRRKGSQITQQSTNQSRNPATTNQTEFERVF

CDK7/Cyclin H/MNAT1 = CDK7/Cyclin H/MNAT1 (Homo sapiens, UniProt P50613); test: Inhibition of CDK7/Cyclin H/MAT1 (unknown origin) using ULight MBP peptide as substrate in presence of ATP incubated for 1 hr by FRET based LANCE Ultra KinaSelect screen assay; assay type: protein-complex assay
Sequence of CDK7/Cyclin H/MNAT1 (P51946 whole entry): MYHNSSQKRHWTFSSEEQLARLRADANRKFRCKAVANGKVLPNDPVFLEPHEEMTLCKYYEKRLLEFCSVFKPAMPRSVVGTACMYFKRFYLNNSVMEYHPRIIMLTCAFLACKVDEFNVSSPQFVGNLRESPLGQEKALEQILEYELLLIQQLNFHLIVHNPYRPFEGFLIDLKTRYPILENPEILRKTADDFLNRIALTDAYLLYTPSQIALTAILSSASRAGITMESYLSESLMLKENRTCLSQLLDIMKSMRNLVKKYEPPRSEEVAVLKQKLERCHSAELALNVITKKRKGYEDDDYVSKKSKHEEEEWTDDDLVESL
Sequence of CDK7/Cyclin H/MNAT1 (P50613 whole entry): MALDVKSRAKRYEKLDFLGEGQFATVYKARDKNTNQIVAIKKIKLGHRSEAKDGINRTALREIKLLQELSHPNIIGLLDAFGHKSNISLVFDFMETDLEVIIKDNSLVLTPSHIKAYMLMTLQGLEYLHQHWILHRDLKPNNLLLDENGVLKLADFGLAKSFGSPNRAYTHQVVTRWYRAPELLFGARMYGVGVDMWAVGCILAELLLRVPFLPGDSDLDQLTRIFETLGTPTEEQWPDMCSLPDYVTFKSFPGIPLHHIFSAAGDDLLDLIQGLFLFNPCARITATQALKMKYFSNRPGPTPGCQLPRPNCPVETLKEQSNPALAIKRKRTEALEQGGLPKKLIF
Sequence of CDK7/Cyclin H/MNAT1 (P51948 whole entry, further chain): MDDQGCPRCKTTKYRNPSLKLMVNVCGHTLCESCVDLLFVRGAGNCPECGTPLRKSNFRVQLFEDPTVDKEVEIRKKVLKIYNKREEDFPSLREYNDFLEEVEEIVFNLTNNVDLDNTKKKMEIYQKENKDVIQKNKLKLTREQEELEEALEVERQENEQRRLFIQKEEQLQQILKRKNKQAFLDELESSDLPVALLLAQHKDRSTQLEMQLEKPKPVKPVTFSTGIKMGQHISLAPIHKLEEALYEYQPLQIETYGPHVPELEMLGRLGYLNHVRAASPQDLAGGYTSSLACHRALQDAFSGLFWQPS

A549 [5] = test: Induction of apoptosis in human A549 cells at 15 uM incubated for 24 hrs by Annexin V-FITC/PI staining based flow cytometric analysis; assay type: functional, cell-based; in short: as §1
[6] = target: Cyclin-dependent kinase 9 (Homo sapiens) (UniProt P50750); test: Inhibition of CDK9 in human A549 cells assessed as downregulation of PLK2 mRNA expression at 2 to 6 uM incubated for 90 mins by RT-qPCR analysis relative to control; assay type: cell-based; conditions: dose 2-6 µM
A549 [7] = test: Transcription level in human A549 cells nuclear extract fused with Gal4-VP16 at 10 uM in presence of ATP by phosphorimaging analysis relative to control
[8] = target: Cyclin-dependent kinase 4/cyclin D1 (Homo sapiens, UniProt P11802); test: Inhibition of CDK4/Cyclin D1 (unknown origin) using ULight MBP peptide as substrate in presence of ATP incubated for 1 hr by FRET based LANCE Ultra KinaSelect screen assay; assay type: protein-complex assay
Sequence of Cyclin-dependent kinase 4/cyclin D1 (P11802 whole entry): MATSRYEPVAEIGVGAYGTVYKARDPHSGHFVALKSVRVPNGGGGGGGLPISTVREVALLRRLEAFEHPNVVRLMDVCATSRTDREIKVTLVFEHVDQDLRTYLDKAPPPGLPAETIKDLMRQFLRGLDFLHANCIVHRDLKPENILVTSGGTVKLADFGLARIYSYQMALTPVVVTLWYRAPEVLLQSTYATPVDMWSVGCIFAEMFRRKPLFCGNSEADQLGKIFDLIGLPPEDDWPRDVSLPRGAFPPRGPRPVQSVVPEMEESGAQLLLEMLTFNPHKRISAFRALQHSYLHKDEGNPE
Sequence of Cyclin-dependent kinase 4/cyclin D1 (P24385 whole entry, further chain): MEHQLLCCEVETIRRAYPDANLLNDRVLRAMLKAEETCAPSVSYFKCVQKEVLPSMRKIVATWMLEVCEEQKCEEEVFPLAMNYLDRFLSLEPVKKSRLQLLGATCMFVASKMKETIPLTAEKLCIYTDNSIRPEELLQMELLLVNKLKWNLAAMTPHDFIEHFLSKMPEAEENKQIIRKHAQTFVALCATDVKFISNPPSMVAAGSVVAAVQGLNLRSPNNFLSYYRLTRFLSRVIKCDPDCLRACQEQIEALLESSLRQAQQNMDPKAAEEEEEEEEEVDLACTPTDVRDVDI

[9] = target: Cyclin-dependent kinase 1/cyclin B1 (Homo sapiens, UniProt P06493); test: Inhibition of CDK1/Cyclin B1 (unknown origin) using ULight MBP peptide as substrate in presence of ATP incubated for 1 hr by FRET based LANCE Ultra KinaSelect screen assay; assay type: protein-complex assay
Sequence of Cyclin-dependent kinase 1/cyclin B1 (P06493 whole entry): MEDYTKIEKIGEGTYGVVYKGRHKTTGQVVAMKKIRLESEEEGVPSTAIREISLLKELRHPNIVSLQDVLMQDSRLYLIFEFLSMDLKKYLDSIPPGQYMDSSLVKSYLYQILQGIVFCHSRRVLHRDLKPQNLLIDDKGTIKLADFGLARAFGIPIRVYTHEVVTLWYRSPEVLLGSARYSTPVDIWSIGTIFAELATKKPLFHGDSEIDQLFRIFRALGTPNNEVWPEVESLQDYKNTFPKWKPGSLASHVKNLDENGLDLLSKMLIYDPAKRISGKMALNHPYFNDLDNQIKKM
Sequence of Cyclin-dependent kinase 1/cyclin B1 (P14635 whole entry, further chain): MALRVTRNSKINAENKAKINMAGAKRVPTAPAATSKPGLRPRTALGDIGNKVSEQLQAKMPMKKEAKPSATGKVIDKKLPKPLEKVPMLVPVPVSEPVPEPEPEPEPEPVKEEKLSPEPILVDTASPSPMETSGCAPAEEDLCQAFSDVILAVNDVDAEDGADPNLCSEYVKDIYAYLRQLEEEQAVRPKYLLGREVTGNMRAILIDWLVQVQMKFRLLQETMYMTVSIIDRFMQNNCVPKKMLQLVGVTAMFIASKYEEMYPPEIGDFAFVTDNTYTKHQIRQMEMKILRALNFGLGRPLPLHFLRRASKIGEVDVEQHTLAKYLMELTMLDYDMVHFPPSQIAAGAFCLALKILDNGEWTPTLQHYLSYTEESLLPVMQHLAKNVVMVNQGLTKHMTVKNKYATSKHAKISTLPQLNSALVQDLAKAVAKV
In short: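 Time-resolved FRET kinase assay with purified CDK-cyclin pairs. ULight MBP peptide substrate was 50 nM final. Buffer was 50 mM HEPES-KOH pH 7.5, 10 mM MgCl2, 1 mM EGTA and 2 mM DTT, with ATP at each kinase's KM (CDK2-cyclin A 3 μM). Reactions ran 1 h at room temperature, then 2 nM Eu-labelled anti-phospho antibody was added for detection. IC50 given as mean ± SD.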

[10] = Induction of apoptosis in human Acute myeloid leukemic cell at 10 uM incubated for 24 hrs by Annexin V-FITC/PI staining based flow cytometric analysis relative to control; assay type: functional, Leukemia cell; in short: as §1
[11] = target: Cyclin-dependent kinase 9 (Homo sapiens) (UniProt P50750); test: Inhibition of CDK9 in human THP-1 cells assessed as downregulation of RPS15 mRNA expression by RT-qPCR analysis; assay type: cell-based
HCT 116 TP53(-/-) = test: Induction of apoptosis in human HCT116-p53-null cells at 10 uM incubated for 24 hrs by Annexin V-FITC/PI staining based flow cytometric analysis; assay type: functional, cell-based; in short: as §1
[12] = Selectivity ratio of IC50 for inhibition of CDK9/Cyclin T1 (unknown origin) to IC50 for inhibition of CDK4/Cyclin D1 (unknown origin)
HeLa [13] = test: Inhibition of RNA synthesis in human HeLa cells stably transfected with luciferase reporter gene at 0.04 to 2 uM incubated for 30 mins followed by doxycycline addition and measured after 60 mins by RT-qPCR analysis; assay type: functional, cell-based; conditions: dose 0.04-2 µM, time 90.0 min
In short: (§2)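 Stably transfected HeLa cells carrying a tetracycline-inducible luciferase reporter: inhibitor or DMSO for 30 min, then 1 μg/mL doxycycline for 60 min. De novo reporter transcripts measured by RT-qPCR.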

[14] = target: Cyclin-dependent kinase 9 (Homo sapiens) (UniProt P50750); test: Inhibition of CDK9 in human A549 cells assessed as downregulation of RPL3 mRNA expression at 1 to 10 uM incubated for 90 mins by RT-qPCR analysis relative to control; assay type: cell-based; conditions: dose 1-10 µM
[15] = target: Cyclin-dependent kinase 9 (Homo sapiens) (UniProt P50750); test: Inhibition of CDK9 in human A549 cells assessed as downregulation of CCND1 mRNA expression at 2 to 6 uM incubated for 90 mins by RT-qPCR analysis relative to control; assay type: cell-based; conditions: dose 2-6 µM
[16] = target: Tyrosine-protein kinase ABL2 (Homo sapiens, UniProt P42684); test: Inhibition of ABL2 (unknown origin) assessed as residual activity at 10 uM incubated for 120 mins in presence of 33P-ATP by radiometric kinase assay relative to control
Sequence of Tyrosine-protein kinase ABL2 (P42684 whole entry): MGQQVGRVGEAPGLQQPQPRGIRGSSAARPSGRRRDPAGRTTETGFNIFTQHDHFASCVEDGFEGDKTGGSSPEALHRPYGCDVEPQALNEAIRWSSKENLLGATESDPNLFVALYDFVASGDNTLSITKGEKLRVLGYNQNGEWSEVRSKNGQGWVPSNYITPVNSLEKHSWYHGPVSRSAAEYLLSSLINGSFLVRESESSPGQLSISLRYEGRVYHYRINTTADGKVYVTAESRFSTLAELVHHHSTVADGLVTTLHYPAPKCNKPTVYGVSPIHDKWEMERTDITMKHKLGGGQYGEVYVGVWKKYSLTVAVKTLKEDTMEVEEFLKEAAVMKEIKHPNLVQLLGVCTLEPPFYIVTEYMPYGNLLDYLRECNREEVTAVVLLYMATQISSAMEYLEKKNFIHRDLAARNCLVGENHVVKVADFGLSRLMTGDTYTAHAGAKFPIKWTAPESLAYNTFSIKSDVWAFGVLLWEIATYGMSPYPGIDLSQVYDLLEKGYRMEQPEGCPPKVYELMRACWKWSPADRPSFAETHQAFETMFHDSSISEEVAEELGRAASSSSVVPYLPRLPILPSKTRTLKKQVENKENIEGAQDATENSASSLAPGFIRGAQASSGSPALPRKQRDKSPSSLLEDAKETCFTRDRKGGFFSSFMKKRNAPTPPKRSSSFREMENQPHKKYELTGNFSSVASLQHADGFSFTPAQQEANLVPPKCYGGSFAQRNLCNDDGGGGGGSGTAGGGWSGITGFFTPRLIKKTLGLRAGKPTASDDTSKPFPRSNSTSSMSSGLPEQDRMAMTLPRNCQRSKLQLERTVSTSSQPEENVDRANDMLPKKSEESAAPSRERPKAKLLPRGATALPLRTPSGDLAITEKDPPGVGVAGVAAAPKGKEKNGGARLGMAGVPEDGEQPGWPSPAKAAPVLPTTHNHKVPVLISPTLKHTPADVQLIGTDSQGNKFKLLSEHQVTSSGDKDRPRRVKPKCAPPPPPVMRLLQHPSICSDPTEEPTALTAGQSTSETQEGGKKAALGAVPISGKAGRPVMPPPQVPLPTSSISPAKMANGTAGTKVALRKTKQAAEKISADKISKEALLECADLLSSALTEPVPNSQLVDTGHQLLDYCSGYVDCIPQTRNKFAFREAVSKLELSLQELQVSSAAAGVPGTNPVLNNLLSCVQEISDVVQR

[17] = target: Cyclin-dependent kinase 9 (Homo sapiens) (UniProt P50750); test: Inhibition of CDK9 in human THP-1 cells assessed as downregulation of MED1 mRNA expression by RT-qPCR analysis; assay type: cell-based
[18] = Selectivity ratio of IC50 for inhibition of CDK9/Cyclin T1 (unknown origin) to IC50 for inhibition of CDK1/Cyclin B1 (unknown origin)
[19] = target: CDK9/cyclin T1 (Homo sapiens) (UniProt O60563+P50750); test: Inhibition of CDK9/Cyclin T1 (unknown origin) assessed as residual activity at 10 uM incubated for 120 mins in presence of 33P-ATP by radiometric kinase assay relative to control; assay type: protein-complex assay
[20] = Transcription level in human HCT-116 cells nuclear extract fused with Gal4-VP16 at 10 uM in presence of ATP by phosphorimaging analysis relative to control
HeLa [21] = test: Inhibition of RNA synthesis in human HeLa cells stably transfected with luciferase reporter gene at 2 uM incubated for 30 mins followed by doxycycline addition and measured after 60 mins by RT-qPCR analysis relative to control; assay type: functional; conditions: 1.5 h, time 90 min; in short: as §2
[22] = target: Cyclin-dependent kinase 9 (Homo sapiens) (UniProt P50750); test: Inhibition of CDK9 in human A549 cells assessed as downregulation of CCND1 mRNA expression at 1 to 10 uM incubated for 90 mins by RT-qPCR analysis relative to control; assay type: cell-based; conditions: dose 1-10 µM
[23] = target: T1, Glycogen synthase kinase-3 alpha; test: Inhibition of GSK3A (unknown origin) incubated for 120 mins in presence of 33P-ATP by radiometric kinase assay
Target sequence in this assay (P49840 whole entry): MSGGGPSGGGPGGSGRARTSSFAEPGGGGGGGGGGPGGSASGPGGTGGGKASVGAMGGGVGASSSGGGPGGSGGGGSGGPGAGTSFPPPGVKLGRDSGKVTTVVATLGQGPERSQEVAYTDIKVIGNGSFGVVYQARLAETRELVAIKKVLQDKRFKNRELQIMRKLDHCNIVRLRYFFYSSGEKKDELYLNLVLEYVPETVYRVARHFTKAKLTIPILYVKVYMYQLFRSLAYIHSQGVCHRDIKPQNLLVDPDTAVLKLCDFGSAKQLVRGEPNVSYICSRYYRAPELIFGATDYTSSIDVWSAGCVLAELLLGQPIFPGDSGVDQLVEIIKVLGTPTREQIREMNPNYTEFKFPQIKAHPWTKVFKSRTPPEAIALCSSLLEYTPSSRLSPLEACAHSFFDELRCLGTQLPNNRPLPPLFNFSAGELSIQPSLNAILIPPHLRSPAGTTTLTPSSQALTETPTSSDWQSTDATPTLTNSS

[24] = target: Cyclin-dependent kinase 9 (Homo sapiens) (UniProt P50750); test: Inhibition of CDK9 in human A549 cells assessed as downregulation of p21 mRNA expression at 2 to 6 uM incubated for 90 mins by RT-qPCR analysis relative to control; assay type: cell-based; conditions: dose 2-6 µM

Structure (SMILES): COc1ccccc1-c1cc(Nc2cccc(NS(C)(=O)=O)c2)ncn1
- Activity (HeLa [1]): Active
- Activity [2]: 9.5%
- Ratio IC50 [3]: 55
- inhibition [4]: 50%
- IC50 (CDK7/Cyclin H/MNAT1): > 10 µM
- Activity (A549 [5]): Active
- inhibition [6]: 50%
- level, % of control at 10 µM (A549 [7]): 20%
- IC50 [8]: 9.24 µM
- IC50 [9]: 5.51 µM
- Activity [10]: >60%
- inhibition [11]: Active
- Activity (HCT 116 TP53(-/-)): Active
- Ratio IC50 [12]: 210
- inhibition (HeLa [13]): Active
- inhibition [14]: 50%
- inhibition [15]: 50%
- Activity [16]: 27%
- inhibition [17]: Active
- Ratio IC50 [18]: 125
- Activity [19]: 6%
- level, % of control at 10 µM [20]: 20%
- inhibition at 2 µM (HeLa [21]): 50%
- inhibition [22]: 50%
- IC50 [23]: 1.46 µM
- inhibition [24]: 50%
